Assay results as given in ChEMBL document CHEMBL3792308, “Synthesis and Evaluation of 2,6-Modified Purine 2'-C-Methyl Ribonucleosides as Inhibitors of HCV Replication” (ACS Med Chem Lett, 2016).
pEC50, pIC50, pKi: −log10 of the molar value. Active and inactive are the calls of the source. No cut-off for these calls is given here.

Key:
Hepatitis C virus = experiment: Antiviral activity against HCV infected in HuH7 Clone B cells assessed as inhibition of viral replication after 5 days by RT-PCR method; type: functional, organism-based, Hepacivirus hominis; settings: 120 h
Summary of the method: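 Huh7 cells carrying a subgenomic HCV replicon; HCV RNA extracted and amplified to measure replication inhibition. Tested up to 10 μM, and EC50 and EC90 are reported.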

[1] = Drug metabolism in human HuH7 cells assessed as nucleoside triphosphate derivative formation at 50 uM after 4 hrs by LC-MS/MS analysis; type: ADME, cell-based; settings: huh-7, 4 h
Summary of the method: (§1)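 Huh7 cells incubated with 50 μM compound for 4 h at 37 °C, then washed with phosphate-buffered saline. Intracellular metabolites extracted with 70% ice-cold methanol in water and identified by LC–MS/MS, with nucleoside mono-, di- and triphosphate levels quantified.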

[2] = Cytotoxicity against human HuH7 cells infected with HCV assessed as reduction in cellular rRNA level after 96 hrs by qRT-PCR analysis; type: cell-based, Huh-7
Summary of the method: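 Huh7 toxicity was read in the same wells as the replicon assay, by extracting and amplifying cellular rRNA alongside HCV RNA.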

[3] = Cytotoxicity against human CEM cells after 6 days by trypan blue exclusion assay; type: cell-based; settings: CEM (CCRF-CEM) cells
[4] = Drug metabolism in human HuH7 cells assessed as nucleoside diphosphate derivative formation at 50 uM after 4 hrs by LC-MS/MS analysis; type: ADME, cell-based; settings: huh-7, 4 h; summary of the method: as §1
[5] = Cytotoxicity against African green monkey Vero cells after 3 days by hemocytometry; type: cell-based; settings: chlorocebus sabaeus
[6] = Cytotoxicity against human PBMC after 6 days by trypan blue exclusion assay; type: cell-based; settings: PBMC (peripheral blood mononuclear cells)
[7] = Drug metabolism in human HuH7 cells assessed as nucleoside monophosphate derivative formation at 50 uM after 4 hrs by LC-MS/MS analysis; type: ADME, cell-based; settings: huh-7, 4 h; summary of the method: as §1
[8] = Drug level in human HuH7 cells treated with Ethyl((((2R,3S,4R,5R)-5-(2-amino-6-(((tert-butoxycarbonyl)amino)oxy)-9H-purin-9-yl)-3,4-dihydroxy-4-methyltetrahydrofuran-2-yl)methoxy)(phenoxy)phosphoryl)-Lalaninate at 50 uM after 4 hrs by LC-MS/MS analysis; type: ADME, cell-based; settings: huh-7, 4 h; summary of the method: as §1
[9] = Drug level in human HuH7 cells treated with 2-Amino-6-[N-(t-butyloxycarbonyl)aminoxy]-9H-(2'-C-methyl-beta-D-ribofuranosyl)-purine at 50 uM after 4 hrs by LC-MS/MS analysis; type: ADME, cell-based; settings: huh-7, 4 h; summary of the method: as §1
[10] = target: DNA-directed RNA polymerase, mitochondrial (Homo sapiens) (UniProt O00411); experiment: Activity at human mitochondrial RNA polymerase assessed as compound incorporation into RNA up to 100 uM relative to ATP
Summary of the method: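 Human mitochondrial RNA polymerase (POLRMT) incorporation of nucleoside triphosphate, tested up to 100 μM and expressed as percent incorporation normalized to ATP.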

[11] = Inhibition of HCV C-terminal his-tagged NS5B delta21 RNA dependent RNA polymerase assessed as inhibition of full-length 20mer RNA product formation after 120 mins by PAGE method in presence of 32P-radiolabeled GpG primer; design: species or system Hepacivirus hominis
Summary of the method: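 HCV NS5B polymerase RNA synthesis on a 20mer RNA template, run with increasing triphosphate concentrations up to 100 μM. Products resolved to follow incorporation and pausing sites opposite template uridines.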

[12] = Drug level in human HuH7 cells treated with (2R,3R,4R,5R)-2-(6-amino-2-fluoro-9H-purin-9-yl)-5-(hydroxymethyl)-3-methyltetrahydrofuran-3,4-diol at 50 uM after 4 hrs by LC-MS/MS analysis; type: ADME, cell-based; settings: huh-7, 4 h; summary of the method: as §1
[13] = Drug level in human HuH7 cells treated with Ethyl((((2R,3R,4R,5R)-5-(6-amino-2-fluoro-9H-purin-9-yl)-3,4-dihydroxy-4-methyltetrahydrofuran-2-yl)methoxy)(phenoxy)phosphoryl)-L-alaninate at 50 uM after 4 hrs by LC-MS/MS analysis; type: ADME, cell-based; settings: huh-7, 4 h; summary of the method: as §1
Homo sapiens = species: Homo sapiens; experiment: Inhibition of host RNA polymerase 2 (unknown origin) up to 100 uM
Summary of the method: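 Host RNA polymerase II was tested with nucleoside triphosphate up to 100 μM. α-Amanitin served as the positive control.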

[14] = Inhibition of host RNA polymerase 2 (unknown origin); design: species or system Homo sapiens
Summary of the method: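 Host RNA polymerase II inhibition assay with the nucleoside triphosphate tested at concentrations up to 100 μM. α-Amanitin was included as the positive control.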

[15] = Drug metabolism in human HuH7 cells assessed as 2'-beta-C-methylguanosine-5'-triphosphate formation at 50 uM after 4 hrs by LC-MS/MS analysis; type: ADME, cell-based; settings: huh-7, 4 h; summary of the method: as §1
[16] = Drug metabolism in human HuH7 cells assessed as formation of ((2R,3R,4R,5R)-5-(6-amino-2-fluoro-9H-purin-9-yl)-3,4-dihydroxy-4-methyltetrahydrofuran-2-yl)methyl tetrahydro triphosphate at 50 uM after 4 hrs by LC-MS/MS analysis; type: ADME, cell-based; settings: huh-7, 4 h; summary of the method: as §1

DNA-directed RNA polymerase, mitochondrial (Homo sapiens), sequence (O00411 whole entry): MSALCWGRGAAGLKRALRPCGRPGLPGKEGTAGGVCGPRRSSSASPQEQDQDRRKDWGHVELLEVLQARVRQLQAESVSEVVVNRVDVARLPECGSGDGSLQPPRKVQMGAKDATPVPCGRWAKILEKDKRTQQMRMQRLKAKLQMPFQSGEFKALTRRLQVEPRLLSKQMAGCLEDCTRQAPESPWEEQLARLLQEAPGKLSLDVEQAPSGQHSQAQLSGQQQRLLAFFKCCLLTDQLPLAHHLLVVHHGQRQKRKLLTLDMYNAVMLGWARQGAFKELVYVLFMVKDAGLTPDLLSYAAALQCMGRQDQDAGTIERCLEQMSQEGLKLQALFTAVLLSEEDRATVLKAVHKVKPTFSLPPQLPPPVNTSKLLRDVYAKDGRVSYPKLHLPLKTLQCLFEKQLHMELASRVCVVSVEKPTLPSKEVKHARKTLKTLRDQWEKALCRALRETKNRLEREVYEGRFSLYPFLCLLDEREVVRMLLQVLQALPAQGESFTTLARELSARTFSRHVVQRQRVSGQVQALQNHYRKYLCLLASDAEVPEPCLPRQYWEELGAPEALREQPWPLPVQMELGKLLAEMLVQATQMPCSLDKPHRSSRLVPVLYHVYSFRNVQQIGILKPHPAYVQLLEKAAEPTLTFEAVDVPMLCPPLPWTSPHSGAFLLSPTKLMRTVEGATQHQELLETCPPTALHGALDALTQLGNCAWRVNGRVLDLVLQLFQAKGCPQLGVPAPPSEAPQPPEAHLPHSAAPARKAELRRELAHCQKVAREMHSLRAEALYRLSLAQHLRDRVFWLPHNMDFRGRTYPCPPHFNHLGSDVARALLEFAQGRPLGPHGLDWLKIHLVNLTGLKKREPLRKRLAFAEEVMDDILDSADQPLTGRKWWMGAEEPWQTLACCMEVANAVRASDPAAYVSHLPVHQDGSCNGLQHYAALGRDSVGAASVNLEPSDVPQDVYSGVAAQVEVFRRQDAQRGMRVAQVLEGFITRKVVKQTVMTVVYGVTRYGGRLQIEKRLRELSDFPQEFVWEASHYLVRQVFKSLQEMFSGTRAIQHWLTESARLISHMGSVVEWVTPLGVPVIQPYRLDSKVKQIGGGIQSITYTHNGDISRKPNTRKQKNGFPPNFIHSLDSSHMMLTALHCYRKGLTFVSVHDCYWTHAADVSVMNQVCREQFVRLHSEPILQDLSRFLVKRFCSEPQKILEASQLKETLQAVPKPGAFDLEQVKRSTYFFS

pEC50 (Hepatitis C virus)	EC90 (Hepatitis C virus)	Structure (SMILES)	CC50 at 96 h [2]	CC50 at 144 h [3]	CC50 at 72 h [5]	CC50 at 144 h [6]	further results
6.00	2.8 µM	CCOC(=O)[C@H](C)NP(=O)(OC[C@H]1O[C@@H](n2cnc3c(N)nc(OC)nc32)[C@](C)(O)[C@@H]1O)Oc1ccccc1 (some centres not stated)	> 10 µM	> 100 µM	> 100 µM	> 100 µM	Drug metabolism [1]: metabolite_detected; Drug metabolism [4]: metabolite_detected; Drug metabolism [7]: metabolite_detected
–	–	C[C@@]1(O)[C@H](O)[C@@H](COP(=O)(O)OP(=O)(O)OP(=O)(O)O)O[C@H]1n1cnc2c(=O)[nH]c(N)nc21 [INX-09114]	–	–	–	–	Drug metabolism [8]: metabolite_detected; Drug metabolism [9]: metabolite_detected
–	–	C[C@@]1(O)[C@H](O)[C@@H](COP(=O)(O)OP(=O)(O)OP(=O)(O)O)O[C@H]1n1cnc2c(N)nc(F)nc21	–	–	–	–	Activity [10]: 11%; pKi [11]: 4.49; Drug metabolism [12]: metabolite_detected; Drug metabolism [13]: metabolite_detected; inhibition (Homo sapiens): inactive
–	–	CC[C@H](C)[C@@H]1NC(=O)CNC(=O)[C@@H]2Cc3c([nH]c4cc(O)ccc34)[S+]([O-])C[C@H](NC(=O)CNC1=O)C(=O)N[C@@H](CC(N)=O)C(=O)N1C[C@H](O)C[C@H]1C(=O)N[C@@H]([C@@H](C)[C@@H](O)CO)C(=O)N2 (some centres not stated)	–	–	–	–	pIC50 [14]: 8.60
6.05	8.4 µM	CC(C)(C)OC(=O)NOc1nc(N)nc2c1ncn2[C@@H]1O[C@H](CO)[C@@H](O)[C@@]1(C)O	> 10 µM	> 100 µM	> 100 µM	> 100 µM	Drug metabolism [15]: metabolite_detected
< 5.00	> 10 µM	CCOC(=O)[C@H](C)NP(=O)(OC[C@H]1O[C@@H](n2cnc3c(N)nc(NOC)nc32)[C@](C)(O)[C@@H]1O)Oc1ccccc1 (some centres not stated)	> 10 µM	> 100 µM	18 µM	> 100 µM	–
5.20	9.9 µM	CCOC(=O)[C@H](C)NP(=O)(OC[C@H]1O[C@@H](n2cnc3c(OC)nc(Cl)nc32)[C@](C)(O)[C@@H]1O)Oc1ccccc1 (some centres not stated)	> 10 µM	> 100 µM	> 100 µM	> 100 µM	–
5.39	9.2 µM	CCOC(=O)[C@H](C)NP(=O)(OC[C@H]1O[C@@H](n2cnc3c(OC)nc(ONC(=O)OCc4ccccc4)nc32)[C@](C)(O)[C@@H]1O)Oc1ccccc1 (some centres not stated)	> 33 µM	24 µM	> 100 µM	> 100 µM	–
< 5.00	> 10 µM	C[C@@]1(O)[C@H](O)[C@@H](CO)O[C@H]1n1cnc2c(N)nc(Cl)nc21	> 10 µM	> 100 µM	> 100 µM	> 100 µM	–
< 5.00	> 10 µM	CONc1nc(N)c2ncn([C@@H]3O[C@H](CO)[C@@H](O)[C@@]3(C)O)c2n1	> 10 µM	> 100 µM	> 100 µM	> 100 µM	–
6.52	5.5 µM	C[C@@]1(O)[C@H](O)[C@@H](CO)O[C@H]1n1cnc2c(NO)nc(N)nc21	> 10 µM	> 100 µM	> 100 µM	> 100 µM	–
6.52	0.9 µM	CCOC(=O)[C@H](C)NP(=O)(OC[C@H]1O[C@@H](n2cnc3c(ONC(=O)OC(C)(C)C)nc(N)nc32)[C@](C)(O)[C@@H]1O)Oc1ccccc1 (some centres not stated)	> 10 µM	39 µM	> 100 µM	> 100 µM	Drug metabolism [15]: metabolite_detected
< 5.00	> 10 µM	C[C@@]1(O)[C@H](O)[C@@H](CO)O[C@H]1n1cnc2c(N)nc(F)nc21	> 10 µM	> 100 µM	> 100 µM	> 100 µM	Drug metabolism [16]: metabolite_detected
< 5.00	> 10 µM	CCOC(=O)[C@H](C)NP(=O)(OC[C@H]1O[C@@H](n2cnc3c(N)nc(O)nc32)[C@](C)(O)[C@@H]1O)Oc1ccccc1 (some centres not stated)	> 10 µM	> 100 µM	> 100 µM	> 100 µM	–
< 5.00	> 10 µM	C=C(OCC)c1nc(N)nc2c1ncn2[C@@H]1O[C@H](CO)[C@@H](O)[C@@]1(C)O	> 10 µM	> 100 µM	> 100 µM	> 100 µM	–
5.57	8.3 µM	CCOC(=O)[C@H](C)NP(=O)(OC[C@H]1O[C@@H](n2cnc3c(N)nc(F)nc32)[C@](C)(O)[C@@H]1O)Oc1ccccc1 (some centres not stated)	> 10 µM	> 100 µM	> 100 µM	> 100 µM	Drug metabolism [1]: metabolite_detected; Drug metabolism [16]: metabolite_detected; Drug metabolism [4]: metabolite_detected; Drug metabolism [7]: metabolite_detected
< 5.00	> 10 µM	C[C@@]1(O)[C@H](O)[C@@H](CO)O[C@H]1n1cnc2c(N=[N+]=[N-])nc(N)nc21	> 10 µM	> 100 µM	> 100 µM	> 100 µM	–
< 5.00	> 10 µM	CCOC(=O)[C@H](C)NP(=O)(OC[C@H]1O[C@@H](n2cnc3c(OC)nc(OC)nc32)[C@](C)(O)[C@@H]1O)Oc1ccccc1 (some centres not stated)	> 10 µM	> 100 µM	> 100 µM	> 100 µM	–
< 5.00	> 10 µM	C[C@@]1(O)[C@H](O)[C@@H](CO)O[C@H]1n1cnc2c(N)nc(ONC(=O)OCc3ccccc3)nc21	> 10 µM	> 100 µM	> 100 µM	> 100 µM	–
< 5.00	> 10 µM	CCOC(=O)[C@H](C)NP(=O)(OC[C@H]1O[C@@H](n2cnc3c(OC)nc(O)nc32)[C@](C)(O)[C@@H]1O)Oc1ccccc1 (some centres not stated)	> 10 µM	> 100 µM	> 100 µM	> 100 µM	–

Structure (SMILES)	pEC50 (Hepatitis C virus)	EC90 (Hepatitis C virus)	CC50 at 96 h [2]	CC50 at 144 h [3]	CC50 at 72 h [5]	CC50 at 144 h [6]	further results
CCOC(=O)[C@H](C)NP(=O)(OC[C@H]1O[C@@H](n2cnc3c(N)nc(N=[N+]=[N-])nc32)[C@](C)(O)[C@@H]1O)Oc1ccccc1 (some centres not stated)	5.64	3 µM	> 10 µM	> 100 µM	> 100 µM	> 100 µM	Drug metabolism [1]: metabolite_detected; Drug metabolism [4]: metabolite_detected; Drug metabolism [7]: metabolite_detected
COc1nc(N)nc2c1ncn2[C@@H]1O[C@H](COP(=O)(N[C@@H](C)C(=O)OCC(C)(C)C)Oc2cccc3ccccc23)[C@@H](O)[C@@]1(C)O (some centres not stated) [BMS-986094]	7.70	0.04 µM	0.8 µM	8 µM	14 µM	4.5 µM	–
CCOP(=O)(OCC)c1nc(N)nc2c1ncn2[C@@H]1O[C@H](CO)[C@@H](O)[C@@]1(C)O	< 5.00	> 10 µM	> 10 µM	> 100 µM	> 100 µM	> 100 µM	–
CCOC(=O)[C@H](C)NP(=O)(OC[C@H]1O[C@@H](n2cnc3c(NOC)nc(N)nc32)[C@](C)(O)[C@@H]1O)Oc1ccccc1 (some centres not stated)	6.52	1 µM	> 10 µM	32 µM	> 100 µM	> 100 µM	–
